Active and inactive are the calls of the source.
How the values were obtained:
Brain = assay: Antioxidant activity in Sprague-Dawley rat brain assessed as inhibition of lipid peroxidation; type: functional, tissue-based
Kidney = assay: Antioxidant activity in Sprague-Dawley rat kidney assessed as inhibition of lipid peroxidation; type: functional, tissue-based
[1] = Antioxidant activity in Sprague-Dawley rat erythrocytes assessed as peroxyl radical-induced hemolysis after 1 hr; type: functional, Erythrocyte
[2] = Antioxidant activity assessed as ABTS radical scavenging activity at 2 mM; type: functional
How it was run: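 ABTS radical scavenging, read as the fall in colour absorbance after MeOH/phosphate buffer (1:1) is added. % inhibition = (A_control − A_test)/A_control × 100. The negative control uses MeOH/phosphate buffer (1:1) in place of compound, the blank omits ABTS, and ascorbic acid is the positive control.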

[3] = Protection against bleomycin-induced damage in calf thymus type 1 DNA assessed as absorbance at 532 nm after 1 hr; design: concentration or dose not given beside the values
How it was run: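 Reaction mixture: calf thymus DNA 0.5 mg/mL, bleomycin sulfate 0.05 mg/mL, MgCl2 5 mM, […], sample at various concentrations; 37 °C for 1 h. Stopped with EDTA (0.1 M), then TBA (1% w/v) plus HCl (25% v/v), heated 80 °C 10 min. After centrifugation, DNA damage read as absorbance increase at 532 nm. L-ascorbic acid as positive control.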

Mus musculus [4] = assay: Peripheral analgesic activity in Swiss albino mouse assessed as protection against acetic acid-induced writhing response at 20 mg/kg, po administered 30 mins before acetic acid challenge measured after 2 hrs relative to control; type: functional
Mus musculus [5] = assay: Central analgesic activity in Swiss albino mouse assessed as thermal stimuli reaction time at 20 mg/kg, po after 30 mins by hot plate method; type: functional
How it was run: (§1)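 Swiss mice of both sexes (25–30 g), six per group, on a hot plate held at 53 ± 0.5 °C. Latency was timed to hind-paw licking or jumping, with a 60 s cut-off. It was measured before dosing, then at 15, 30, 60 and 90 min after an oral aqueous suspension at 20 mg/kg. Controls were untreated; oral diclofenac sodium 20 mg/kg was the reference.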

Rattus norvegicus [6] = assay: Antiinflammatory activity in Sprague-Dawley rat assessed as protection against carrageenan-induced hind paw edema at 20 mg/kg, po administered 1 hr before carrageenan challenge measured after 2 hrs; type: functional
How it was run: (§2)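 Adult female albino rats (150–180 g), fasted 18 h, six per group. Aqueous suspension in distilled water given orally at 20 mg/kg 1 h before subplantar injection of 0.1 mL 1% w/v carrageenan into the left hind paw. Vehicle controls got 0.5 mL water; diclofenac sodium 20 mg/kg po was the reference. Paw volume was measured by mercury plethysmometer before injection and hourly for 4 h. Inhibition = (Ec−Et)/Ec, with edema = (Vt−V0)/V0.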

Mus musculus [7] = assay: Central analgesic activity in Swiss albino mouse assessed as thermal stimuli reaction time at 20 mg/kg, po after 90 mins by hot plate method; type: functional; how it was run: as §1
Mus musculus [8] = assay: Peripheral analgesic activity in Swiss albino mouse assessed as protection against acetic acid-induced writhing response at 20 mg/kg, po administered 30 mins before acetic acid challenge measured after 3 hrs relative to control; type: functional
Rattus norvegicus [9] = assay: Antiinflammatory activity in Sprague-Dawley rat assessed as protection against carrageenan-induced hind paw edema at 20 mg/kg, po administered 1 hr before carrageenan challenge measured after 1 hr; type: functional; how it was run: as §2
Rattus norvegicus [10] = assay: Antiinflammatory activity in Sprague-Dawley rat assessed as protection against carrageenan-induced hind paw edema at 20 mg/kg, po administered 1 hr before carrageenan challenge measured after 3 hrs; type: functional; how it was run: as §2
Mus musculus [11] = assay: Peripheral analgesic activity in Swiss albino mouse assessed as protection against acetic acid-induced writhing response at 20 mg/kg, po administered 30 mins before acetic acid challenge measured after 30 mins relative to control; type: functional
Mus musculus [12] = assay: Peripheral analgesic activity in Swiss albino mouse assessed as protection against acetic acid-induced writhing response at 20 mg/kg, po administered 30 mins before acetic acid challenge measured after 1 hr relative to control; type: functional
Mus musculus [13] = assay: Central analgesic activity in Swiss albino mouse assessed as thermal stimuli reaction time at 20 mg/kg, po after 60 mins by hot plate method; type: functional; how it was run: as §1

Compound | Activity (Brain) | Activity (Kidney) | Activity [1] | inhibition [2] | Activity [3] | Activity (Mus musculus [4]) | Activity (Mus musculus [5]) | Activity (Rattus norvegicus [6]) | Activity (Mus musculus [7]) | Activity (Mus musculus [8]) | Activity (Rattus norvegicus [9]) | Activity (Rattus norvegicus [10]) | Activity (Mus musculus [11]) | Activity (Mus musculus [12]) | Activity (Mus musculus [13])
Cc1c(C(=O)/C=C/c2ccccc2)sc2nc3nc4c(c(-c5ccc(Cl)cc5)c3c(=O)n12)CCC/C4=C/c1ccc(Cl)cc1 | Active | Active | 4.54% | 38.9% | 0.035 |  |  |  |  |  |  |  |  |  | 
O=C1O[C@H]([C@@H](O)CO)C(O)=C1O |  |  |  |  | 0.02 |  |  |  |  |  |  |  |  |  | 
O=c1[nH]c(=S)[nH]c2c1C(c1ccccc1)C1=C(N2)/C(=C/c2ccccc2)CCC1 (stereo not drawn) | Active | Active | 35.75% | 81.5% | 0.025 | 69.2% | 9.42 min | 53.2% | 11.67 min | 50.1% | 49% | 41% | 61.2% | 65.1% | 10.41 min
CCn1c(SC)nc2nc3c(c(-c4ccc(Cl)cc4)c2c1=O)CCC/C3=C/c1ccc(Cl)cc1 | Active | Active | 3.93% | 37% | 0.021 |  |  |  |  |  |  |  |  |  | 
CSc1nc2nc3c(c(-c4ccc(Cl)cc4)c2c(=O)[nH]1)CCC/C3=C/c1ccc(Cl)cc1 | Active | Active | 4.24% | 33.3% |  | 55.5% | 8.42 min | 56.2% | 10.67 min | 37.6% | 50.1% | 32.4% | 50.4% | 52% | 10.41 min
O=c1c2c(-c3ccc(Cl)cc3)c3c(nc2nc2sc4c(n12)ONC4c1ccccc1)/C(=C\c1ccc(Cl)cc1)CCC3 (stereo not drawn) | Active | Active | 9.39% | 33.3% |  | 59.3% | 7.08 min | 57.1% | 12.68 min | 36.5% | 49.6% | 34.8% | 46.7% | 53% | 9.52 min
CC(=O)C(Sc1nc2nc3c(c(-c4ccc(Cl)cc4)c2c(=O)[nH]1)CCC/C3=C/c1ccc(Cl)cc1)C(C)=O | Active | Active | 7.87% | 42.6% |  | 56.6% | 8.68 min | 48.6% | 10.4 min | 37.3% | 46.3% | 38.6% | 46% | 54% | 9.8 min
C/C(=N/NC(N)=S)c1sc2nc3nc4c(c(-c5ccc(Cl)cc5)c3c(=O)n2c1C)CCC/C4=C/c1ccc(Cl)cc1 | Active | Active | 6.21% | 63% | 0.065 |  |  |  |  |  |  |  |  |  | 

Reference: ChEMBL document CHEMBL1153848, “Design and synthesis of azolopyrimidoquinolines, pyrimidoquinazolines as anti-oxidant, anti-inflammatory and analgesic activities” (2009)
